21 compounds from ChEMBL document CHEMBL2331436, “Antimicrobial phenolics and unusual glycerides from Helichrysum italicum subsp. microphyllum” (2013) can be followed below.

Format in all cases: functional
For assay [1], the system named is Staphylococcus aureus. The assay is described as follows: Antibacterial activity against epidemic methicillin-resistant Staphylococcus aureus EMRSA-16 after 18 hrs by MTT assay. The following applies: EMRSA-16, 18 h. Put shortly: (§1)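 MIC by broth microdilution in Mueller-Hinton broth with 20 mg/L Ca2+ and 10 mg/L Mg2+. Strains were grown overnight on nutrient agar at 37 °C. Agents were dissolved in DMSO, diluted in broth to a 512 mg/L stock, and serially diluted to a final 128−0.25 range with inoculum. Plates ran in duplicate for 18 h at 37 °C, then […] methanolic MTT for 30 min, scored by blue colour.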

In assay [2] the test system is Staphylococcus aureus. The assay is described as follows: Antibacterial activity against epidemic methicillin-resistant Staphylococcus aureus EMRSA-15 after 18 hrs by MTT assay. The settings on record: EMRSA-15, 18 h. A digest of the protocol:
as §1
On the technique in general: Formazan colour is commonly taken as a measure of viable cells.

Assay [3] has as its system Staphylococcus aureus. The assay is described as follows: Antibacterial activity against Staphylococcus aureus RN4220 overexpressing MsrA macrolide efflux protein after 18 hrs by MTT assay. The following applies: RN4220, 18 h. Put shortly:
as §1

Assay [4] relates to Staphylococcus aureus. The assay is described as follows: Antibacterial activity against Staphylococcus aureus ATCC 25923 after 18 hrs by MTT assay. The following applies: ATCC 25923, 18 h. A digest of the protocol:
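Strain grown overnight at 37 °C on nutrient agar before assay. MIC by broth microdilution in Mueller-Hinton broth with 20 mg/L Ca2+ and 10 mg/L Mg2+. Agents in DMSO, diluted in MHB to a 512 mg/L stock, then serially diluted to a final 128−0.25 […]. Duplicates, 18 h at 37 °C, then 5 mg/L methanolic MTT for 30 min; colour read-out.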

Assay [5] relates to Staphylococcus aureus. The assay is described as follows: Antibacterial activity against Staphylococcus aureus XU212 overexpressing TetK tetracycline efflux pump after 18 hrs by MTT assay. The settings on record: XU212, 18 h. A digest of the protocol: as §1
Assay [6] relates to Staphylococcus aureus. The assay is described as follows: Antibacterial activity against Staphylococcus aureus 1199B overexpressing NorA pump after 18 hrs by MTT assay. Put shortly: as §1

SMILES strings stand for the structures. In brackets after ≈: the same amount, converted by molar mass. A value given as a limit tells only on which side of the number the result lay.

Broadly, the MIC is the least concentration at which growth counts as inhibited. A higher MIC goes with weaker potency. With `C=C(COC(=O)CCC(C)C)[C@H]1Cc2cc(C(C)=O)ccc2O1`, the minimum inhibitory concentration (MIC) with Staphylococcus aureus [1], in the assay with Staphylococcus aureus [2], in the assay with Staphylococcus aureus [3], against Staphylococcus aureus [4], against Staphylococcus aureus [5] and in the assay on Staphylococcus aureus [6] was greater than 128 µg/mL in each case.

Turning to `C=C(COC(=O)C(C)C)[C@H]1Cc2cc(C(C)=O)ccc2O1`, the minimum inhibitory concentration (MIC) with Staphylococcus aureus [1], against Staphylococcus aureus [2], against Staphylococcus aureus [3], in the assay on Staphylococcus aureus [4], in the assay on Staphylococcus aureus [5] and against Staphylococcus aureus [6] was greater than 128 µg/mL each time.

For `C=C(COC(=O)C(C)CC)[C@H]1Cc2cc(C(C)=O)ccc2O1` (stereo partly specified), the MIC in the assay on Staphylococcus aureus [1], in the assay with Staphylococcus aureus [2], in the assay with Staphylococcus aureus [3], against Staphylococcus aureus [4], in the assay with Staphylococcus aureus [5] and against Staphylococcus aureus [6] was greater than 128 µg/mL each time.

For the compound `COC(=O)/C=C/c1ccc(OC/C=C(\C)CCC=C(C)C)cc1`, the MIC against Staphylococcus aureus [1], against Staphylococcus aureus [2], against Staphylococcus aureus [3], in the assay with Staphylococcus aureus [4], in the assay on Staphylococcus aureus [5] and against Staphylococcus aureus [6] was greater than 128 µg/mL throughout.

On to `COC(=O)/C=C\c1ccc(OC/C=C(\C)CCC=C(C)C)cc1`, for which the MIC against Staphylococcus aureus [1], in the assay on Staphylococcus aureus [2], in the assay on Staphylococcus aureus [3], with Staphylococcus aureus [4], against Staphylococcus aureus [5] and against Staphylococcus aureus [6] was greater than 128 µg/mL each time.

As to `CCCc1oc(=O)c(C(C)c2c(O)c(CC=C(C)C)c(O)c(C(C)=O)c2O)c(O)c1C(C)C` (stereo unspecified), the MIC against Staphylococcus aureus [1] was 128 µg/mL (≈ 279 µM); in the assay with Staphylococcus aureus [2], 32 µg/mL (≈ 69.8 µM); in the assay on Staphylococcus aureus [3] it was 32 µg/mL (≈ 69.8 µM); against Staphylococcus aureus [4], 128 µg/mL (≈ 279 µM); against Staphylococcus aureus [5], 128 µg/mL (≈ 279 µM); in the assay with Staphylococcus aureus [6], 32 µg/mL (≈ 69.8 µM).

Regarding `CCCc1oc(=O)c(C(c2ccccc2)c2c(O)c(CC=C(C)C)c(O)c(C(C)=O)c2O)c(O)c1C(C)C` (stereo unspecified), the minimum inhibitory concentration (MIC) with Staphylococcus aureus [1] turned out to be 8 µg/mL (≈ 15.4 µM); against Staphylococcus aureus [2], 6 µg/mL (≈ 11.5 µM); in the assay with Staphylococcus aureus [3] it was 2 µg/mL (≈ 3.84 µM); in the assay on Staphylococcus aureus [4], 8 µg/mL (≈ 15.4 µM); with Staphylococcus aureus [5], 4 µg/mL (≈ 7.68 µM); in the assay with Staphylococcus aureus [6] it was 16 µg/mL (≈ 30.7 µM).

As to `CCc1oc(=O)c(Cc2c(O)c(CC=C(C)C)c(O)c(C(C)=O)c2O)c(O)c1CC`, the MIC turned out to be 2 µg/mL (≈ 4.8 µM) with Staphylococcus aureus [1]; 2 µg/mL (≈ 4.8 µM) against Staphylococcus aureus [2]; 2 µg/mL (≈ 4.8 µM) against Staphylococcus aureus [3]; 1 µg/mL (≈ 2.4 µM) with Staphylococcus aureus [4]; 16 µg/mL (≈ 38.4 µM) against Staphylococcus aureus [5]; 1 µg/mL (≈ 2.4 µM) against Staphylococcus aureus [6].

As for `CCc1c(C)oc(=O)c(C(C)c2c(O)c(CC=C(C)C)c(O)c(C(C)=O)c2O)c1O` (stereo unspecified), the MIC with Staphylococcus aureus [1] is 128 µg/mL (≈ 307 µM); with Staphylococcus aureus [2] it was 128 µg/mL (≈ 307 µM); with Staphylococcus aureus [3] it was 128 µg/mL (≈ 307 µM); against Staphylococcus aureus [4], 64 µg/mL (≈ 154 µM); with Staphylococcus aureus [5], greater than 128 µg/mL; against Staphylococcus aureus [6], 128 µg/mL (≈ 307 µM).

Consider `CCCCCC(=O)C(c1c(O)c(CC=C(C)C)c(O)c(C(C)=O)c1O)c1c(O)c(CC)c(C)oc1=O` (stereo unspecified), for which the MIC against Staphylococcus aureus [1] was 8 µg/mL (≈ 16 µM); against Staphylococcus aureus [2] it was 16 µg/mL (≈ 32 µM); in the assay on Staphylococcus aureus [3], 8 µg/mL (≈ 16 µM); in the assay with Staphylococcus aureus [4], 8 µg/mL (≈ 16 µM); in the assay on Staphylococcus aureus [5], 16 µg/mL (≈ 32 µM); against Staphylococcus aureus [6], 16 µg/mL (≈ 32 µM).

On to `C=C(COC(C)=O)[C@H]1Cc2cc(C(C)=O)ccc2O1`, for which the minimum inhibitory concentration (MIC) against Staphylococcus aureus [1], with Staphylococcus aureus [2], against Staphylococcus aureus [3], with Staphylococcus aureus [4], against Staphylococcus aureus [5] and in the assay on Staphylococcus aureus [6] was greater than 128 µg/mL in each case.

Take `CCc1oc(=O)c(Cc2c(O)c(CC=C(C)C)c(O)c(C(C)=O)c2O)c(O)c1C` [ARZANOL]: the minimal inhibitory concentration (MIC) in the assay on Staphylococcus aureus [1] is 2 µg/mL (≈ 4.97 µM); in the assay with Staphylococcus aureus [2], 4 µg/mL (≈ 9.94 µM); in the assay with Staphylococcus aureus [3] it was 2 µg/mL (≈ 4.97 µM); against Staphylococcus aureus [4], 1 µg/mL (≈ 2.48 µM); in the assay on Staphylococcus aureus [5], 4 µg/mL (≈ 9.94 µM); in the assay with Staphylococcus aureus [6] it was 1 µg/mL (≈ 2.48 µM).

As for `CCc1oc(=O)c(Cc2c(O)c3c(c(C(C)=O)c2O)OC(C)(C)CC3)c(O)c1C` [CYCLOARZANOL A], the minimum inhibitory concentration (MIC) against Staphylococcus aureus [1] was greater than 128 µg/mL; against Staphylococcus aureus [2] it was 128 µg/mL (≈ 318 µM); with Staphylococcus aureus [3], 32 µg/mL (≈ 79.5 µM); against Staphylococcus aureus [4], 32 µg/mL (≈ 79.5 µM); in the assay on Staphylococcus aureus [5], 128 µg/mL (≈ 318 µM); in the assay on Staphylococcus aureus [6], 128 µg/mL (≈ 318 µM).

Take `CCc1oc(=O)c(Cc2c(O)c(C(C)=O)c(O)c3c2OC(C)(C)CC3)c(O)c1C` [CYCLOARZANOL B]: the minimum inhibitory concentration (MIC) with Staphylococcus aureus [1], in the assay on Staphylococcus aureus [2], with Staphylococcus aureus [3], in the assay with Staphylococcus aureus [4], with Staphylococcus aureus [5] and in the assay with Staphylococcus aureus [6] was greater than 128 µg/mL each time.

Regarding `CCc1oc(=O)c(Cc2c(O)c(C)c(CC)oc2=O)c(O)c1C` [HELIPYRONE], the MIC is 128 µg/mL (≈ 400 µM) against Staphylococcus aureus [1]; greater than 128 µg/mL in the assay on Staphylococcus aureus [2]; 12 µg/mL (≈ 37.5 µM) against Staphylococcus aureus [3]; 64 µg/mL (≈ 200 µM) in the assay on Staphylococcus aureus [4]; greater than 128 µg/mL against Staphylococcus aureus [5]; greater than 128 µg/mL in the assay with Staphylococcus aureus [6].

As for `CCc1oc(OC)c(Cc2c(O)c(CC=C(C)C)c(O)c(C(C)=O)c2O)c(=O)c1C` [METHYLARZANOL], the MIC in the assay with Staphylococcus aureus [1], in the assay with Staphylococcus aureus [2], in the assay on Staphylococcus aureus [3], in the assay with Staphylococcus aureus [4], against Staphylococcus aureus [5] and in the assay on Staphylococcus aureus [6] was greater than 128 µg/mL in each case.

On to `CCC(C)C(=O)C(C)c1oc(=O)c(C)c(O)c1C` (stereo unspecified) [MICROPYRONE], for which the minimum inhibitory concentration (MIC) in the assay with Staphylococcus aureus [1] is 128 µg/mL (≈ 507 µM); against Staphylococcus aureus [2], greater than 128 µg/mL; with Staphylococcus aureus [3], 128 µg/mL (≈ 507 µM); with Staphylococcus aureus [4], greater than 128 µg/mL; in the assay with Staphylococcus aureus [5], greater than 128 µg/mL; in the assay with Staphylococcus aureus [6], greater than 128 µg/mL.

`C=C(COC(=O)CCCCCCCC)[C@H]1Cc2cc(C(C)=O)ccc2O1` [NONANOYLBITALIN A]: the MIC against Staphylococcus aureus [1], against Staphylococcus aureus [2], against Staphylococcus aureus [3], against Staphylococcus aureus [4], against Staphylococcus aureus [5] and with Staphylococcus aureus [6] was greater than 128 µg/mL each time.

With `CCn1cc(C(=O)O)c(=O)c2cc(F)c(N3CCNCC3)cc21` [NORFLOXACIN], the MIC was found to be 128 µg/mL (≈ 401 µM) against Staphylococcus aureus [1]; 0.5 µg/mL (≈ 1.57 µM) with Staphylococcus aureus [2]; 0.5 µg/mL (≈ 1.57 µM) with Staphylococcus aureus [3]; 0.5 µg/mL (≈ 1.57 µM) with Staphylococcus aureus [4]; 8 µg/mL (≈ 25.1 µM) against Staphylococcus aureus [5]; 32 µg/mL (≈ 100 µM) in the assay on Staphylococcus aureus [6].

Take `C=C(COC(=O)CCCCCCC/C=C\CCCCCCCC)[C@H]1Cc2cc(C(C)=O)ccc2O1` [OLEOYLBITALIN A]: the MIC in the assay with Staphylococcus aureus [1], against Staphylococcus aureus [2], with Staphylococcus aureus [3], with Staphylococcus aureus [4], with Staphylococcus aureus [5] and against Staphylococcus aureus [6] was greater than 128 µg/mL throughout.

`C=C(COC(=O)CC)[C@H]1Cc2cc(C(C)=O)ccc2O1` [PROPANOYLBITALIN A]: the MIC in the assay with Staphylococcus aureus [1], against Staphylococcus aureus [2], with Staphylococcus aureus [3], against Staphylococcus aureus [4], in the assay with Staphylococcus aureus [5] and against Staphylococcus aureus [6] was greater than 128 µg/mL in each case.
